Test results from ChEMBL document CHEMBL3804779, “Novel free fatty acid receptor 1 (GPR40) agonists based on 1,3,4-thiadiazole-2-carboxamide scaffold” (Bioorg Med Chem, 2016).

Experiments:
[1] = target: T1, hERG (KCNH2) (Homo sapiens, UniProt Q12809); experiment: Inhibition of human ERG expressed in cell membranes at 1 uM after 4 hrs by fluorescence polarization assay; conditions: cell membranes that express human ERG
Summary of the method: (§1)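 Predictor hERG fluorescence polarization kit used per manufacturer's protocol. hERG-containing cell membranes incubated with fluorescent tracer and test compound at 1, 5 or 20 uM for 4 h.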

[2] = target: Free fatty acid receptor 1 (Homo sapiens, UniProt O14842); experiment: Agonist activity at human GPR40 expressed in CHO cells by calcium influx assay; assay type: functional, cell-based
Sequence of Free fatty acid receptor 1 (O14842 whole entry): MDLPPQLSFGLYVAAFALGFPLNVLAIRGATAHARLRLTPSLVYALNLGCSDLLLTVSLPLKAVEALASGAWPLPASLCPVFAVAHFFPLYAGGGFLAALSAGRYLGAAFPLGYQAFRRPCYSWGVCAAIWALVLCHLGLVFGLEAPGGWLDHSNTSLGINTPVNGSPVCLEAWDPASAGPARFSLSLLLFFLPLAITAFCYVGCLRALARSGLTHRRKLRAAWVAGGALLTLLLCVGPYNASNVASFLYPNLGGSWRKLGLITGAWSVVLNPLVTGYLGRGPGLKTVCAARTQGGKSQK
Summary of the method: (§2)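 CHO cells stably expressing the receptor (GPR40, GPR41, GPR43 or GPR120) plated 24 h before assay and loaded with calcium dye for 1 h. Calcium flux read on FLIPR Tetra. Agonist response taken as maximum fluorescence change over baseline. Concentration-response curves fitted for EC50. GW9508 run as positive control.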

[3] = Intrinsic clearance in BALB/c mouse liver microsomes at 2 uM after 40 mins by HPLC analysis; assay type: ADME; conditions: read-out: CLH
Summary of the method: (§3)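 BALB/c male mouse liver microsomes (pooled, perfused livers) at 0.42 mg protein/ml in 100 mM phosphate buffer pH 7.4 with MgCl2 and an NADPH-regenerating system. Compound at 2 uM (1.6% solvent final) incubated at 37 °C in duplicate. Five time points over 40 min, quenched with acetonitrile and read by HPLC-MS/MS. Controls lacked NADPH. kel from ln(AUC) vs time regression; T1/2 = 0.693/kel; CLint scaled per mg microsomal protein.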

[4] = target: T1, hERG (KCNH2); experiment: Inhibition of human ERG expressed in cell membranes at 5 uM after 4 hrs by fluorescence polarization assay; conditions: cell membranes that express human ERG; summary of the method: as §1
[5] = target: CYP3A4 (Homo sapiens, UniProt P08684); experiment: Inhibition of CYP3A4 (unknown origin) at 20 uM by P450-glo assay; assay type: ADME
Sequence of CYP3A4 (P08684 whole entry): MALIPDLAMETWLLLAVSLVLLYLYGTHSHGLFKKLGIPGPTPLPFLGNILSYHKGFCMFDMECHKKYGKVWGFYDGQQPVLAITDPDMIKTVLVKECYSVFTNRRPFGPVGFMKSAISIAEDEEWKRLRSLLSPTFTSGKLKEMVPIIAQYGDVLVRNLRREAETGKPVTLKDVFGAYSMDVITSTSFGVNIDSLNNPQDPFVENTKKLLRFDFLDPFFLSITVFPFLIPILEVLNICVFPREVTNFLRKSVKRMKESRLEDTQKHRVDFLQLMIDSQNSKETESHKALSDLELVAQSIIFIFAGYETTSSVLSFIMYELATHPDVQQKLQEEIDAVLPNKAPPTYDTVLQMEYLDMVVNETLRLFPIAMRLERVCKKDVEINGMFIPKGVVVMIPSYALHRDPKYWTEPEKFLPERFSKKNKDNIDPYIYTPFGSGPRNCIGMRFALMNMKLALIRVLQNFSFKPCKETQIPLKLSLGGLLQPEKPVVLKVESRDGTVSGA

[6] = target: T2, CYP1A2 (Homo sapiens, UniProt P05177); experiment: Inhibition of CYP1A2 (unknown origin) at 20 uM by P450-glo assay; assay type: ADME
T2 sequence (P05177 whole entry): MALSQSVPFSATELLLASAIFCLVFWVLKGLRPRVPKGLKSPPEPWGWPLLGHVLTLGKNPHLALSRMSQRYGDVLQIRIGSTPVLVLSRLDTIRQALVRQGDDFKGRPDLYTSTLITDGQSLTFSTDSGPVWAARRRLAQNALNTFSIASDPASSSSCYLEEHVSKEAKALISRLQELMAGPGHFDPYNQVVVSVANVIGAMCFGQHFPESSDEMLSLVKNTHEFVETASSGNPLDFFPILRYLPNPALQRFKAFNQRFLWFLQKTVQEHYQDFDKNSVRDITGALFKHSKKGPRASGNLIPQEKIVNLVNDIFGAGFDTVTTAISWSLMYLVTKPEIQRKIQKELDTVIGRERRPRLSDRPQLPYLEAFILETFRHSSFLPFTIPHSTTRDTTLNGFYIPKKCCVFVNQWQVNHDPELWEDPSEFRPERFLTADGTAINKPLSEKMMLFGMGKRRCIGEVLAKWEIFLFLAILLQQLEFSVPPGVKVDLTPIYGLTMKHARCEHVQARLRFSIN
Summary of the method: (§4)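 P450-Glo luminescent assay run per manufacturer's protocol. Each CYP isoform incubated with its luminogenic substrate and test compound at 20 uM (0.25% DMSO final), in quadruplicate. Control membranes without CYP served as baseline.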

[7] = target: T1, hERG (KCNH2); experiment: Inhibition of human ERG expressed in cell membranes at 20 uM after 4 hrs by fluorescence polarization assay; conditions: cell membranes that express human ERG; summary of the method: as §1
[8] = target: CYP2C9 (Homo sapiens, UniProt P11712); experiment: Inhibition of CYP2C9 (unknown origin) at 20 uM by P450-glo assay; assay type: ADME; summary of the method: as §4
Sequence of CYP2C9 (P11712 whole entry): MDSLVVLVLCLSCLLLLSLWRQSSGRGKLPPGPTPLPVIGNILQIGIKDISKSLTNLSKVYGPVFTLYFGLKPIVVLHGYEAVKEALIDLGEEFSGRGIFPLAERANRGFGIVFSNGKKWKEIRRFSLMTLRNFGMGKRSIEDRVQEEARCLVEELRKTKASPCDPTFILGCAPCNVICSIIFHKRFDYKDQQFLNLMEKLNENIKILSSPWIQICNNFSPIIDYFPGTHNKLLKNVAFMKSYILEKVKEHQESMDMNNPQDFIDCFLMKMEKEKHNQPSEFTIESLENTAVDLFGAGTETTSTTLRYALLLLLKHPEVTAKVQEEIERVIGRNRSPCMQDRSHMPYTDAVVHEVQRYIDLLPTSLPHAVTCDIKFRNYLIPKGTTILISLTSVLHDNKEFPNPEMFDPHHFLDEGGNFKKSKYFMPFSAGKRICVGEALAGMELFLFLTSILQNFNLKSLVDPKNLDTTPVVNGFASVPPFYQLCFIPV

[9] = target: T3, Free fatty acid receptor 2 (Homo sapiens, UniProt O15552); experiment: Agonist activity at human GPR43 (unknown origin) expressed in CHO cells by calcium influx assay; assay type: functional, cell-based; summary of the method: as §2
T3 sequence (O15552 whole entry): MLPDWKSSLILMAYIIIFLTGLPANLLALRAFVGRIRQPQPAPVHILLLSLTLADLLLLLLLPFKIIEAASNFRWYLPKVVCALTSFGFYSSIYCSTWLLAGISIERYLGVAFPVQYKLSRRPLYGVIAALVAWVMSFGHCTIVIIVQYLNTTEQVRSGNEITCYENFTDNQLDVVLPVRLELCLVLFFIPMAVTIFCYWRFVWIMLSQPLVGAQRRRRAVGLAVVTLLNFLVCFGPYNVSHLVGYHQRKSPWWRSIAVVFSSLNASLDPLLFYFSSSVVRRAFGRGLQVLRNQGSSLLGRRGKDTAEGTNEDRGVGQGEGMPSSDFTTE

[10] = target: CYP2D6 (Homo sapiens, UniProt P10635); experiment: Inhibition of CYP2D6 (unknown origin) at 20 uM by P450-glo assay; assay type: ADME; summary of the method: as §4
Sequence of CYP2D6 (P10635 whole entry): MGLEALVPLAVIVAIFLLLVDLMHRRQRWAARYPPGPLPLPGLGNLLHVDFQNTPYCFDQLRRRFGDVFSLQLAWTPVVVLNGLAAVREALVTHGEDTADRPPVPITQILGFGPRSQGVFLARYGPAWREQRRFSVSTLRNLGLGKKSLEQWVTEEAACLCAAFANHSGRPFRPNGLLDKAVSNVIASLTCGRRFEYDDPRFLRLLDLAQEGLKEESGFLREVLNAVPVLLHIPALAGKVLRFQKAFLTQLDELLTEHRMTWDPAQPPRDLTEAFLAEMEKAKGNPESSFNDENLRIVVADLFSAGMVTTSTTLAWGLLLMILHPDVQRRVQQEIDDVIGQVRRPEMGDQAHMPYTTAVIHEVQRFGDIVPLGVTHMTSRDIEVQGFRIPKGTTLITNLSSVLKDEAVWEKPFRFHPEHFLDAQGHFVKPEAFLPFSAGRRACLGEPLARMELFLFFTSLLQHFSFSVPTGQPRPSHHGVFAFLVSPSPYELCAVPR

[11] = Protein binding in mouse plasma at 1 uM after 5 hrs by HPLC-MS/MS analysis; assay type: ADME, cell-free; conditions: read-out: PPB (converted)
Summary of the method: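 Equilibrium dialysis (MWCO 12-14 kDa) of mouse plasma spiked at 1 uM (1% solvent final) against PBS pH 7.4, 37 °C, orbital shaking, 5 h, in quadruplicate. Chamber samples matrix-matched, precipitated with acetonitrile and analysed by HPLC-MS/MS. % bound = (1 − buffer/plasma peak area) × 100. Recovery checked against an undialyzed standard. Verapamil used as reference.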

[12] = target: T4, Free fatty acid receptor 4 (Homo sapiens, UniProt Q5NUL3); experiment: Agonist activity at human GPR120 (unknown origin) expressed in CHO cells by calcium influx assay; assay type: functional, cell-based; summary of the method: as §2
T4 sequence (Q5NUL3 whole entry): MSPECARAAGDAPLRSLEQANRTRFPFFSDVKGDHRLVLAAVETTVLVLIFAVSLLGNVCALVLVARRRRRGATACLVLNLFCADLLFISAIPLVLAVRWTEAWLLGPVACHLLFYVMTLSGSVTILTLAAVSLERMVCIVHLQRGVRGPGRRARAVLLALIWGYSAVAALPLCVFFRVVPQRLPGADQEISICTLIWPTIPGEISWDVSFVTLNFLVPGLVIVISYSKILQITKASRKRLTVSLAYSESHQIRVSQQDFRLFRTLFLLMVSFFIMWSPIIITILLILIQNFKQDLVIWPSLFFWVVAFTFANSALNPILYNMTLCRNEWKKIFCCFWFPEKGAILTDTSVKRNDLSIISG

[13] = target: T5, Free fatty acid receptor 3 (Homo sapiens, UniProt O14843); experiment: Agonist activity at human GPR41 (unknown origin) expressed in CHO cells by calcium influx assay; assay type: functional, cell-based; summary of the method: as §2
T5 sequence (O14843 whole entry): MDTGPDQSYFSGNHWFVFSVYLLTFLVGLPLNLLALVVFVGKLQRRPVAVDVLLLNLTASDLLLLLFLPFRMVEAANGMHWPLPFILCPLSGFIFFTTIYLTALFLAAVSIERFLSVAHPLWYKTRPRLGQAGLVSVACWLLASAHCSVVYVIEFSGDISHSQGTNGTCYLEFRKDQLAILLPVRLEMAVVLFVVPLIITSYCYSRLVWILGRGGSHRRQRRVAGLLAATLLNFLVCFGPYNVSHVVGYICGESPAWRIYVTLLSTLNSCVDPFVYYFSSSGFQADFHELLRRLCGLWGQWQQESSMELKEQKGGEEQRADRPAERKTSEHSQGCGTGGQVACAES

[14] = target: CYP2C19 (Homo sapiens, UniProt P33261); experiment: Inhibition of CYP2C19 (unknown origin) at 20 uM by P450-glo assay; assay type: ADME; summary of the method: as §4
Sequence of CYP2C19 (P33261 whole entry): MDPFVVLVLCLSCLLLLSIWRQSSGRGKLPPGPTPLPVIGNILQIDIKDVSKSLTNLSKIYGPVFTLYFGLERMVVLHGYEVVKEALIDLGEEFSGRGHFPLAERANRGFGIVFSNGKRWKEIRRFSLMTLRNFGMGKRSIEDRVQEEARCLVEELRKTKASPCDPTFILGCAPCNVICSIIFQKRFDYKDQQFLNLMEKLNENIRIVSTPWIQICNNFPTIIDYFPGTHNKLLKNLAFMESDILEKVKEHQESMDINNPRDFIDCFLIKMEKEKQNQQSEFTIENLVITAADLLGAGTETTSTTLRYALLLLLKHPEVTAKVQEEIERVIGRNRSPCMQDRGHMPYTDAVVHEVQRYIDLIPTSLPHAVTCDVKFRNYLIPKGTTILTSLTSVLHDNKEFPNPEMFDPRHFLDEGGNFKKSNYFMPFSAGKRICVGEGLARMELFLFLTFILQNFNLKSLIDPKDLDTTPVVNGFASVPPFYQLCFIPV

[15] = Distribution coefficient, log D of the compound at pH 7.4 by LC-MS/MS analysis; assay type: physicochemical; conditions: octanol/water
Summary of the method: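 Shake-flask partitioning between n-octanol and PBS, run in duplicate. Compound added from 10 mM DMSO stock to pre-equilibrated phases, shaken 1 h and separated by centrifugation. Each phase diluted and quantified by LC-MS/MS. D calculated from peak areas corrected for dilution (100·So/Sp). Reference compound included.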

[16] = Metabolic stability in BALB/c mouse liver microsomes at 2 uM after 40 mins by HPLC analysis; assay type: ADME; summary of the method: as §3
[17] = Half life in mouse plasma at 1 uM by LC-MS/MS analysis; assay type: ADME
Summary of the method: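 Compound at 1 uM (1% DMSO final) incubated in mouse plasma at 37 °C with shaking. Five time points sampled over 120 min, each quenched with acetonitrile and centrifuged. Supernatant analysed by LC-MS/MS for percentage remaining and T1/2. Verapamil and propantheline used as references.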

T1 sequence (Q12809 whole entry): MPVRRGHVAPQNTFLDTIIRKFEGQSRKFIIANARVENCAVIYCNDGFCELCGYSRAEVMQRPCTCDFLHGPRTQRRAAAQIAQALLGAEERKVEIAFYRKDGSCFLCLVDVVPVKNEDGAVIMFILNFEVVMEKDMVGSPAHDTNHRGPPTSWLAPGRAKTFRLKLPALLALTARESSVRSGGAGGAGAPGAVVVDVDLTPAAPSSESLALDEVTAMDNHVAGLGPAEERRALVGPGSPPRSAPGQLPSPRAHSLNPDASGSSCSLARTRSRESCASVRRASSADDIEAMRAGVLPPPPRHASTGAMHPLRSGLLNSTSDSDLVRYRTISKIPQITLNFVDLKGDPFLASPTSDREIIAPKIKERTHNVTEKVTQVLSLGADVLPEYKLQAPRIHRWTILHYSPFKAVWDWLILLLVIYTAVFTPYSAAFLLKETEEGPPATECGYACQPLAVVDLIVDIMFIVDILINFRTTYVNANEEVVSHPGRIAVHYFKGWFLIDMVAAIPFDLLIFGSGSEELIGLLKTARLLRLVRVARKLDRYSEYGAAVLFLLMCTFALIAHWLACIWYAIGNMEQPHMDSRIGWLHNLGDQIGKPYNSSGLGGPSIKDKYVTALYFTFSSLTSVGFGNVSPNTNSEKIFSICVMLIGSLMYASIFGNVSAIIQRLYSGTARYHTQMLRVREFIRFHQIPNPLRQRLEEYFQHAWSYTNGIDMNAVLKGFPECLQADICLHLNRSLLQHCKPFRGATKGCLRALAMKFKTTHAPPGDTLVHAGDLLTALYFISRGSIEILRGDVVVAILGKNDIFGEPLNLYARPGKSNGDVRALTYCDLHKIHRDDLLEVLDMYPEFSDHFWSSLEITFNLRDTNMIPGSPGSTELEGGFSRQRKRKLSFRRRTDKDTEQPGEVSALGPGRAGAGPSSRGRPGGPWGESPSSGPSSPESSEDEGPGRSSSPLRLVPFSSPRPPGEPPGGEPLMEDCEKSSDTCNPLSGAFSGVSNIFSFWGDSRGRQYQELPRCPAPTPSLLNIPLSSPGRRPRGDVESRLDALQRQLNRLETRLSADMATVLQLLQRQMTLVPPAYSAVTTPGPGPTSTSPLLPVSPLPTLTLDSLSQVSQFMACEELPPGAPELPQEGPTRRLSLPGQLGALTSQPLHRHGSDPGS

## Cc1cccc(-c2cccc(NC(=O)c3nnc(CCC(=O)O)s3)c2)c1
[1]
  inhibition at 4 h, 1 µM: 8%
[2]
  EC50: 0.76 µM
[3]
  microsomal CLint at 2 µM: 21.6 µL/min/mg
[4]
  inhibition at 4 h, 5 µM: 2%
[5]
  inhibition at 20 µM: 12.3%
[6]
  inhibition at 20 µM: 94.3%
[7]
  inhibition at 4 h, 20 µM: 22%
[8]
  inhibition at 20 µM: 9.8%
[9]
  EC50: > 10 µM
[10]
  inhibition at 20 µM: 1.8%
[11]
  fraction unbound at 5 h, 1 µM: 0.076
[12]
  EC50: > 10 µM
[13]
  EC50: > 10 µM
[14]
  inhibition at 20 µM: 37.2%
[15]
  logD: 1.28
[16]
  half-life at 2 µM: 1.29 h
[17]
  half-life at 1 µM: > 4 h

## O=C(O)CCc1nnc(C(=O)Nc2ccc(OCc3ccccc3)cc2)s1
[2]
  EC50: 17.9 µM

## Cc1cccc(NC(=O)c2nnc(COc3ccc(CCC(=O)O)cc3)s2)c1
[2]
  EC50: 1.77 µM

## O=C(O)CCc1ccc(OCc2nnc(C(=O)Nc3ccccc3)s2)cc1
[2]
  EC50: 1.06 µM

## Cc1ccc(NC(=O)c2nnc(COc3ccc(CCC(=O)O)cc3)s2)cc1
[2]
  EC50: 4.3 µM

## O=C(O)CCc1ccc(OCc2nnc(C(=O)Nc3ccc(F)c(F)c3)s2)cc1
[2]
  EC50: 0.58 µM
[9]
  EC50: > 10 µM
[12]
  EC50: > 10 µM
[13]
  EC50: > 10 µM

## O=C(O)CCc1ccc(OCc2nnc(C(=O)Nc3ccc(Cl)cc3)s2)cc1
[2]
  EC50: 3.69 µM

## O=C(O)CCc1nnc(C(=O)Nc2cccc(-c3cccc(Cl)c3)c2)s1
[2]
  EC50: 1.69 µM

## O=C(O)CCc1ccc(OCc2nnc(C(=O)Nc3ccc(F)cc3)s2)cc1
[2]
  EC50: 6.64 µM

## O=C(O)CCc1ccc(OCc2nnc(C(=O)Nc3ccccc3F)s2)cc1
[1]
  inhibition at 4 h, 1 µM: 9%
[2]
  EC50: 0.58 µM
[3]
  microsomal CLint at 2 µM: 241 µL/min/mg
[4]
  inhibition at 4 h, 5 µM: -7%
[5]
  inhibition at 20 µM: -28.7%
[6]
  inhibition at 20 µM: 18.8%
[7]
  inhibition at 4 h, 20 µM: 4%
[8]
  inhibition at 20 µM: 12.8%
[9]
  EC50: > 10 µM
[10]
  inhibition at 20 µM: 6.6%
[12]
  EC50: > 10 µM
[13]
  EC50: > 10 µM
[14]
  inhibition at 20 µM: -3.3%
[15]
  logD: 0.95
[16]
  half-life at 2 µM: 0.115 h
[17]
  half-life at 1 µM: 0.34 h

## COc1ccc(NC(=O)c2nnc(COc3ccc(CCC(=O)O)cc3)s2)cc1
[2]
  EC50: > 10 µM

## O=C(O)CCc1ccc(OCc2nnc(C(=O)Nc3cccc(F)c3)s2)cc1
[2]
  EC50: 1.19 µM

## O=C(O)CCc1nnc(C(=O)Nc2cccc(-c3ccc(F)cc3)c2)s1
[1]
  inhibition at 4 h, 1 µM: -6%
[2]
  EC50: 1.28 µM
[3]
  microsomal CLint at 2 µM: 8 µL/min/mg
[4]
  inhibition at 4 h, 5 µM: -1%
[5]
  inhibition at 20 µM: -5.1%
[6]
  inhibition at 20 µM: 47.2%
[7]
  inhibition at 4 h, 20 µM: -1%
[8]
  inhibition at 20 µM: -1.9%
[9]
  EC50: > 10 µM
[10]
  inhibition at 20 µM: 11.8%
[11]
  fraction unbound at 5 h, 1 µM: 0.059
[12]
  EC50: > 10 µM
[13]
  EC50: > 10 µM
[14]
  inhibition at 20 µM: 25.2%
[15]
  logD: 0.96
[16]
  half-life at 2 µM: 3.48 h
[17]
  half-life at 1 µM: > 4 h

## O=C(O)CCc1nnc(C(=O)Nc2cccc(-c3ccco3)c2)s1
[2]
  EC50: 1.64 µM

## COc1cccc(NC(=O)c2nnc(COc3ccc(CCC(=O)O)cc3)s2)c1
[2]
  EC50: 4.68 µM

## O=C(O)CCc1ccc(OCc2nnc(C(=O)Nc3cccc(Cl)c3)s2)cc1
[1]
  inhibition at 4 h, 1 µM: 1%
[2]
  EC50: 10.6 µM
[3]
  microsomal CLint at 2 µM: 126 µL/min/mg
[4]
  inhibition at 4 h, 5 µM: -3%
[5]
  inhibition at 20 µM: 55.2%
[6]
  inhibition at 20 µM: 41.9%
[7]
  inhibition at 4 h, 20 µM: 36%
[8]
  inhibition at 20 µM: 85%
[10]
  inhibition at 20 µM: 22.7%
[11]
  fraction unbound at 5 h, 1 µM: 0.072
[14]
  inhibition at 20 µM: 77.7%
[15]
  logD: 1.46
[16]
  half-life at 2 µM: 0.22 h
[17]
  half-life at 1 µM: 1.93 h

## Cc1ccccc1NC(=O)c1nnc(COc2ccc(CCC(=O)O)cc2)s1
[2]
  EC50: 1.52 µM
